Experimental data as given in ChEMBL document CHEMBL4422636, “Investigation of the structural requirements for N-methyl-D-aspartate receptor positive and negative allosteric modulators based on 2-naphthoic acid” (Eur J Med Chem, 2019).
Active and inactive are the calls of the source. The calls are words filed in the database; no cut-off is given here.

How the values were obtained:
[1] = biological target: Glutamate receptor ionotropic, NMDA 2A (Rattus norvegicus) (UniProt Q00959); assay: Allosteric modulation of rat GluN2A expressed in Xenopus laevis oocytes assessed as L-glutamate/glycine-induced current response at 100 uM at holding potential -60 mV by two-electrode voltage clamp method relative to L-glutamate/glycine; format: cell-based
Outline: (§1)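 GluN1a with one GluN2 subunit; RNAs mixed 1:1–3 molar, 15–30 ng total injected into Xenopus oocytes, which were held in ND-96 at 17°C for 1–5 days. TEVC at −60 mV in 116 mM NaCl, 2 mM KCl, 0.3 mM BaCl2, 5 mM HEPES, pH 7.4. […] Reported as % of agonist-alone response, mean ± s.e.m., n≥4.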

[2] = biological target: Glutamate receptor ionotropic, NMDA 2B (Rattus norvegicus) (UniProt Q00960); assay: Allosteric modulation of rat GluN2B expressed in Xenopus laevis oocytes assessed as L-glutamate/glycine-induced current response at 100 uM at holding potential -60 mV by two-electrode voltage clamp method relative to L-glutamate/glycine; format: cell-based; outline: as §1
[3] = biological target: Glutamate receptor ionotropic, NMDA 2C (Rattus norvegicus) (UniProt Q00961); assay: Allosteric modulation of rat GluN2C expressed in Xenopus laevis oocytes assessed as L-glutamate/glycine-induced current response at 100 uM at holding potential -60 mV by two-electrode voltage clamp method relative to L-glutamate/glycine; format: cell-based; outline: as §1
[4] = biological target: Glutamate receptor ionotropic, NMDA 2D (Rattus norvegicus) (UniProt Q62645); assay: Allosteric modulation of rat GluN2D expressed in Xenopus laevis oocytes assessed as L-glutamate/glycine-induced current response at 100 uM at holding potential -60 mV by two-electrode voltage clamp method relative to L-glutamate/glycine; format: cell-based; outline: as §1
[5] = Solubility of the compound at 100 uM; format: physicochemical
Outline: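 Compounds were inspected for visible precipitation at the concentrations used in the oocyte assays.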

[6] = biological target: T1, Glutamate NMDA receptor; Grin1/Grin2a (Rattus norvegicus, UniProt P35439+Q00959); assay: Negative allosteric modulation of rat GluN1/GluN2A expressed in Xenopus laevis oocytes assessed as inhibition of L-glutamate/glycine-induced current response at holding potential -60 mV by two-electrode voltage clamp method; format: cell-based
Outline: (§2)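 Oocytes injected with GluN1a plus GluN2A, 2B, 2C or 2D RNA (1:1–3 molar, 15–30 ng total) and kept in ND-96 at 17°C for 1–5 days. TEVC at −60 mV in HEPES-buffered NaCl/KCl/BaCl2 saline, pH 7.4. […] Curves were fitted to give EC50/IC50 and maximal potentiation or inhibition, mean ± s.e.m.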

[7] = biological target: Glutamate NMDA receptor; Grin1/Grin2a (Rattus norvegicus) (UniProt P35439+Q00959); assay: Negative allosteric modulation of rat GluN1/GluN2A expressed in Xenopus laevis oocytes assessed as inhibition of L-glutamate/glycine-induced current response at holding potential -60 mV by two-electrode voltage clamp method relative to untreated control; format: cell-based; design: concentration or dose not given beside the values; outline: as §2
[8] = biological target: Glutamate NMDA receptor; Grin1/Grin2b (Rattus norvegicus, UniProt P35439+Q00960); assay: Negative allosteric modulation of rat GluN1/GluN2B expressed in Xenopus laevis oocytes assessed as inhibition of L-glutamate/glycine-induced current response at holding potential -60 mV by two-electrode voltage clamp method; format: cell-based; outline: as §2
[9] = biological target: Glutamate NMDA receptor; Grin1/Grin2b (Rattus norvegicus) (UniProt P35439+Q00960); assay: Negative allosteric modulation of rat GluN1/GluN2B expressed in Xenopus laevis oocytes assessed as inhibition of L-glutamate/glycine-induced current response at holding potential -60 mV by two-electrode voltage clamp method relative to untreated control; format: cell-based; design: concentration or dose not given beside the values; outline: as §2
[10] = biological target: T2, Glutamate NMDA receptor; Grin1/Grin2c (Rattus norvegicus, UniProt P35439+Q00961); assay: Negative allosteric modulation of rat GluN1/GluN2C expressed in Xenopus laevis oocytes assessed as inhibition of L-glutamate/glycine-induced current response at holding potential -60 mV by two-electrode voltage clamp method; format: cell-based; outline: as §2
[11] = biological target: Glutamate NMDA receptor; Grin1/Grin2c (Rattus norvegicus) (UniProt P35439+Q00961); assay: Negative allosteric modulation of rat GluN1/GluN2C expressed in Xenopus laevis oocytes assessed as inhibition of L-glutamate/glycine-induced current response at holding potential -60 mV by two-electrode voltage clamp method relative to untreated control; format: cell-based; design: concentration or dose not given beside the values; outline: as §2
[12] = biological target: T3, Ionotropic glutamate receptor NMDA 1/2D (Rattus norvegicus, UniProt P35439+Q62645); assay: Negative allosteric modulation of rat GluN1/GluN2D expressed in Xenopus laevis oocytes assessed as inhibition of L-glutamate/glycine-induced current response at holding potential -60 mV by two-electrode voltage clamp method; format: cell-based; outline: as §2
[13] = biological target: Ionotropic glutamate receptor NMDA 1/2D (Rattus norvegicus) (UniProt P35439+Q62645); assay: Negative allosteric modulation of rat GluN1/GluN2D expressed in Xenopus laevis oocytes assessed as inhibition of L-glutamate/glycine-induced current response at holding potential -60 mV by two-electrode voltage clamp method relative to untreated control; format: cell-based; design: concentration or dose not given beside the values; outline: as §2
[14] = biological target: T1, Glutamate NMDA receptor; Grin1/Grin2a; assay: Positive allosteric modulation of rat GluN1/GluN2A expressed in Xenopus laevis oocytes assessed as potentiation of L-glutamate/glycine-induced current response at holding potential -60 mV by two-electrode voltage clamp method; format: cell-based; outline: as §2
[15] = biological target: T2, Glutamate NMDA receptor; Grin1/Grin2c; assay: Positive allosteric modulation of rat GluN1/GluN2C expressed in Xenopus laevis oocytes assessed as potentiation of L-glutamate/glycine-induced current response at holding potential -60 mV by two-electrode voltage clamp method; format: cell-based; outline: as §2
[16] = biological target: T3, Ionotropic glutamate receptor NMDA 1/2D; assay: Positive allosteric modulation of rat GluN1/GluN2D expressed in Xenopus laevis oocytes assessed as potentiation of L-glutamate/glycine-induced current response at holding potential -60 mV by two-electrode voltage clamp method; format: cell-based; outline: as §2
[17] = biological target: Glutamate receptor ionotropic, NMDA 2A (Rattus norvegicus) (UniProt Q00959); assay: Agonist activity at rat GluN2A expressed in Xenopus laevis oocytes assessed effect on current response at holding potential -60 mV by two-electrode voltage clamp method relative to L-glutamate/glycine; format: cell-based; outline: as §1
[18] = biological target: Glutamate receptor ionotropic, NMDA 2B (Rattus norvegicus) (UniProt Q00960); assay: Agonist activity at rat GluN2B expressed in Xenopus laevis oocytes assessed as effect on current response at holding potential -60 mV by two-electrode voltage clamp method relative to L-glutamate/glycine; format: cell-based; outline: as §1
[19] = biological target: Glutamate receptor ionotropic, NMDA 2C (Rattus norvegicus) (UniProt Q00961); assay: Agonist activity at rat GluN2C expressed in Xenopus laevis oocytes assessed effect on current response at holding potential -60 mV by two-electrode voltage clamp method relative to L-glutamate/glycine; format: cell-based; outline: as §1
[20] = biological target: Glutamate receptor ionotropic, NMDA 2D (Rattus norvegicus) (UniProt Q62645); assay: Agonist activity at rat GluN2D expressed in Xenopus laevis oocytes assessed as effect on current response at holding potential -60 mV by two-electrode voltage clamp method relative to L-glutamate/glycine; format: cell-based; outline: as §1
[21] = biological target: Glutamate receptor ionotropic, NMDA 2A (Rattus norvegicus) (UniProt Q00959); assay: Positive allosteric modulation of rat GluN2A expressed in Xenopus laevis oocytes assessed as potentiation of L-glutamate/glycine-induced current response at holding potential -60 mV by two-electrode voltage clamp method relative to L-glutamate/glycine; format: cell-based; design: concentration or dose not given beside the values; outline: as §2
[22] = biological target: Glutamate receptor ionotropic, NMDA 2C (Rattus norvegicus) (UniProt Q00961); assay: Positive allosteric modulation of rat GluN2C expressed in Xenopus laevis oocytes assessed as potentiation of L-glutamate/glycine-induced current response at holding potential -60 mV by two-electrode voltage clamp method relative to L-glutamate/glycine; format: cell-based; design: concentration or dose not given beside the values; outline: as §2
[23] = biological target: Glutamate receptor ionotropic, NMDA 2D (Rattus norvegicus) (UniProt Q62645); assay: Positive allosteric modulation of rat GluN2D expressed in Xenopus laevis oocytes assessed as potentiation of L-glutamate/glycine-induced current response at holding potential -60 mV by two-electrode voltage clamp method relative to L-glutamate/glycine; format: cell-based; design: concentration or dose not given beside the values; outline: as §2

Row | SMILES | Activity [1] | Activity [2] | Activity [3] | Activity [4] | solubility [5] | Activity [17] | Activity [18] | Activity [19] | Activity [20] | further results
1 | O=C(O)c1cc2cc(-c3ccccc3)ccc2cc1O | 28.4% | 49.9% | 26.1% | 26.1% | Soluble | – | – | – | – | IC50 [6]: 11 µM; Activity [7]: 71.5%; IC50 [8]: 97.8 µM; Activity [9]: 56.8%; IC50 [10]: 41.8 µM; Activity [11]: 106%; IC50 [12]: 49.6 µM; Activity [13]: 98.6%
2 | CCCCCc1ccc2cc(C(=O)O)ccc2c1 | 131% | 102% | 126% | 110% | Soluble | inactive | inactive | inactive | inactive | EC50 [14]: 26.7 µM; EC50 [15]: 113 µM; EC50 [16]: 61 µM; Activity [21]: 39%; Activity [22]: 42.7%; Activity [23]: 17.3%
3 | CC(C/C=C/c1ccc2cc(C(=O)O)ccc2c1)C(=O)O (racemic) | 107% | 97% | 105% | 97% | Soluble | inactive | inactive | inactive | inactive | –
4 | CC(C)CCCc1ccc2cc(O)c(C(=O)O)cc2c1 | 78% | 113% | 113% | 180% | Soluble | inactive | inactive | inactive | inactive | –
5 | O=C(O)c1cc2cc(/C=C/c3ccccc3)ccc2cc1O | 32.7% | 7.3% | 21.7% | 11.3% | Soluble | – | – | – | – | IC50 [6]: 17.8 µM; Activity [7]: 83.2%; IC50 [8]: 7.5 µM; Activity [9]: 93.9%; IC50 [10]: 13.8 µM; Activity [11]: 86.3%; IC50 [12]: 8.6 µM; Activity [13]: 93.6%
6 | CC(C)CCCc1ccc2cc(C(=O)O)c(C(=O)O)cc2c1 | 92% | 88% | 47% | 24% | Soluble | inactive | inactive | inactive | inactive | –
7 | O=C(O)c1ccc2cc(CCCCc3ccccc3)ccc2c1 | 118% | 120% | 123% | 115% | Soluble | inactive | inactive | inactive | inactive | –
8 | CC(C)C/C=C/c1ccc2cc(C(=O)O)ccc2c1 | 135% | 152% | 264% | 220% | Soluble | inactive | inactive | inactive | inactive | –
9 | O=C(O)c1ccc2cc(I)c3ccccc3c2c1 | 109% | 101% | 65.9% | 47.7% | Soluble | inactive | inactive | inactive | inactive | –
10 | CCCCCc1ccc2cc(C(=O)O)ccc2c1Br | 73% | 52% | 97% | 99% | Soluble | inactive | inactive | inactive | inactive | –
11 | CC(CCCc1ccc2cc(C(=O)O)ccc2c1)CC(=O)O (racemic) | 60% | 64% | 96% | 71% | Soluble | inactive | inactive | inactive | inactive | –
12 | CC(C)CC(Cc1ccc2cc(C(=O)O)ccc2c1)C(=O)O (racemic) | 104% | 78% | 118% | 85% | Soluble | inactive | inactive | inactive | inactive | –
